Compound activity deposited in PubChem BioAssay by SRMLSC.
An excerpt weighted towards active compounds, which were near 6.6% of everything screened.
PostGolgi yeast = growth inhibition of a yeast mutant, post-Golgi transport screen. post-Golgi transport phenotypic cell assay. inhibition, % at 10 µM. actives 0.9% (n = 98,000). AID 739;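 note: yeast cells grown in 1536-well plates; yeast grown about 18 h at 30C before absorbance read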
E coli WT exp = E. coli BW25113 growth inhibition, expanded screen. OD600 absorbance. actives 0.15% (n = 98,000). growth inhibition, % at 100 µM. AID 710;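 active = growth inhibition above about 50% at one test dose, limit read from the data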;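 note: growth measured after 20 h incubation at 37 °C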
Ecoli tolC = growth inhibitors of E. coli BW25113 tolC mutant | OD615 | growth inhibition, % at 10 µM (by protocol) | actives 2.2% (n = 65,000);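 active = growth inhibition at or above a cutoff equal to the mean over every tested compound plus 3 SD, cut at about 60% in these data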;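 note: growth measured after 20 h incubation at 37 °C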
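Material: E. coli BW25113 ΔtolC::kan, tolC deletion mutant strain. Measure: percent growth inhibition. Schedule: 37 °C, 20 h exposure. Doses: single-point testing at 10 µM. Signal: A615 absorbance measurement. Buffer or medium: kanamycin-containing LB broth (50 µg/mL).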
PostGolgi ctrl = growth of the yeast control strain, post-Golgi counter-screen | actives 5% (n = 98,000) | inhibition, % at 10 µM | AID 738 | efflux-deficient yeast background strain, growth absorbance A615, 16 h
HER2 expr 66K = lowers expression of human Her2 kinase | actives 0.69% (n = 65,000) | HER2 level % of control, % at 10 µM | P04626 | SKBR-3 HER2 protein level, AlphaScreen, 18-24 h; stronger effect = lower value;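 active = HER2 level under 5% of the carrier-only control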;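 note: lower value means stronger loss of Her2 protein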
A number is an active result; – = inactive; · = no result given. Cut-off read from the data, not from the text of the source, unless noted: active = inhibition above about 30%; inactive = the rest.

SMILES | PostGolgi yeast | E coli WT exp | Ecoli tolC | PostGolgi ctrl | HER2 expr 66K
Cc1ccc(Cl)cc1N1CCN(C(=O)C2CCN(S(=O)(=O)c3cccnc3)CC2)CC1 | – | – | – | – | –
Cc1cc(-n2c(C)cc(C(=O)CSc3ccc4c(c3)OCCO4)c2C)no1 | – | – | – | – | –
CCOc1cc(CNC(C)C)c(Cl)cc1OCC(=O)NCCc1ccccc1 | – | – | · | – | ·
O=C(Cn1cc2c(n1)CCCC2)N1CCc2ccccc21 | – | – | – | 38 | –
Clc1ccc(Cn2nnc(-c3ccc(CN4CCOCC4)cc3)n2)cc1 | 82 | – | – | 51 | –
COc1ccc(-c2[nH]ncc2/C=N\NS(=O)(=O)c2ccccc2)cc1OC | – | – | · | – | ·
Cc1ccc(Cn2nnnc2CN2CCC(c3nc4ccc(Cl)cc4[nH]3)CC2)cc1 | – | – | · | 74 | ·
Cc1cc(C(=O)CSc2nncs2)c(C)n1-c1c(C)n(C)n(-c2ccccc2)c1=O | – | – | – | 36 | –
COc1ccccc1NC(=O)CN1CCN(c2ccc(Cl)cc2)CC1 | – | – | – | 32 | –
COC(=O)c1[nH]c2ccc(C)cc2c1NC(=O)CN1CCCc2ccccc21 | – | – | – | 48 | -22
O=C(Cn1cnc2c(nnn2Cc2ccc(F)cc2)c1=O)NCC1CCCO1 (configuration not stated) | · | · | – | · | –
Cc1cc(=O)oc2cc(OCC#N)ccc12 | – | – | – | – | –
CC(C)NC(=O)c1ccccc1NC(=O)CCS(=O)(=O)Cc1ccccc1 | – | – | – | – | –
O=C(c1sc2ccccc2c1Cl)N(Cc1ccccc1Cl)C1CCS(=O)(=O)C1 (configuration not stated) | – | – | · | 31 | ·
COc1ccccc1-c1c(C)nn2c(N3CCC4(CC3)OCCO4)cc(C)nc12 | – | – | – | 97.6 | –
O=C(Nc1nnc(-c2ccc3c(c2)CCCC3)o1)C1COc2ccccc2O1 (configuration not stated) | 99.8 | – | 100.0 | 71.7 | –
c1ccc(N2CCN(c3ncnc4scc(-c5cccs5)c34)CC2)cc1 | – | – | – | 47 | –
Cc1ccc(OCc2nc(C#N)c(N3CCN(Cc4ccccc4)CC3)o2)cc1 | – | – | 64 | – | –
COc1ccc2c3c(cccc13)N(C)N=C2C | – | – | · | – | ·
CS(=O)(=O)c1ncc(Cl)c(C(=O)Nc2ccc(N3CCOCC3)cc2)n1 | – | – | – | – | -1.6
CCCNC(=O)c1ccccc1NS(=O)(=O)c1ccc2c(c1)OCCO2 | – | – | – | – | –
O=C(c1cccs1)N1CCCC(c2ccccc2)C1 (configuration not stated) | – | – | – | 36.9 | –
CCCOC(=O)CSc1nnc(-c2ccccc2Cl)o1 | – | – | – | – | –
N#Cc1ccccc1Sc1ccccc1C(=O)OCc1nnc(-c2ccccc2)o1 | – | – | – | – | –
CCOC(=O)C1C(c2ccccc2Cl)NC(=O)N(C)C1(O)C(F)(F)F (configuration not stated) | – | – | – | – | -28
SMILES | PostGolgi yeast | E coli WT exp | Ecoli tolC | PostGolgi ctrl | HER2 expr 66K
Cc1ccc(C(=O)OCn2ncc(Cl)c(Cl)c2=O)cc1 | 93 | – | · | 49 | ·
COC(=O)c1cc(S(=O)(=O)N2CCOCC2)c(N2CCOCC2)cc1N1CCOCC1 | – | – | – | – | –
CCOc1cc(C)c(S(=O)(=O)Nc2ccc(Cl)cn2)cc1C | – | – | – | 58 | –
Cc1cc(C)c(S(=O)(=O)N2CCC(C(=O)NCc3ccc(Cl)cc3Cl)CC2)c(C)c1 | 100 | – | · | 89 | ·
O=S(=O)(NCc1cccnc1)c1cc(Cl)ccc1Cl | – | – | – | – | –
Cc1ccc(Sc2cnn(-c3ccccc3)c(=O)c2Cl)cc1 | – | – | · | – | ·
Cc1cc(Oc2ccccc2)nc(-c2ccccc2)n1 | – | – | – | – | –
C=CCn1c(SC2CCOC2=O)nc2scc(C3CC3)c2c1=O (configuration not stated) | – | – | – | – | –
CCOC(=O)C1CCCN(C(=O)Nc2ccccc2)C1 (configuration not stated) | – | – | · | – | ·
O=C1c2oc3ccccc3c(=O)c2C(c2ccc(Br)cc2)N1c1ncccn1 (configuration not stated) | · | · | – | · | –
C=CCN(C(=O)CCC(=O)O)C1CC(=O)N(c2ccc(OCCC)cc2)C1=O (configuration not stated) | – | – | – | 34.1 | –
